Source: PubChem BioAssay (The Scripps Research Institute Molecular Screening Center)
IDE act = IDE (human) activation, cell-based; AID 493087; P14735; activation, % at 5.96 µM; actives 0.073% (n = 340,000); HEK cells, FAbeta-B cleavage, fluorescence polarization; 0% vehicle, 100% cell-free pure enzyme wells;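 active = activation above the mean of all tested compounds plus 3 SD, set per screening campaign, cut at about 17% in these data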
proCasp3 act = activates human procaspase-3; recombinant procaspase-3 D3A, Ac-DEVD-pNA absorbance 405 nm; activation, % at 8.5 µM; actives 0.11% (n = 330,000);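 active = activation above the mean of all tested compounds plus 3 SD, cut at about 21% in these data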;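 note: 0% = DMSO alone and 100% = DMSO wells spiked with extra 5 µM PC-3 D3A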
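Compound: 8.5 µM single point, 0.8% DMSO / Material: Autoprocessing-dead procaspase-3 D3A mutant enzyme / Timing: 1 h preincubation plus 2 h reaction at 25 °C / Medium: Zinc-free HEPES/NaCl buffer with 0.01% Triton X-100 at pH 7.4 / Technique: 405 nm absorbance of p-nitroaniline, reads at 0 and 120 min / Repeats: one well per compound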
IDE cell inh = inhibitors of human insulin-degrading enzyme in cells | HEK cells, FAbetaB cleavage, fluorescence polarization | inhibition, % at 5.59 µM | actives 0.41% (n = 320,000) | AID 434962;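 active = percent inhibition above the average of all tested compounds plus 3 SD, set per screening campaign, cut at about 16% in these data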;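 note: IDE supplied by intact live HEK cells; FP after avidin binding of uncleaved biotin substrate so inhibition keeps polarization high; 0% = DMSO wells and 100% = 60 µM reference IDE inhibitor Ii1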
proCasp7 act = counter-screen: procaspase-7 (human) activation. recombinant procaspase-7, Ac-DEVD-pNA absorbance 405 nm; D23A/D198A/D206A triple mutant, cannot self-cleave; scale: DMSO 0, 5 µM enzyme 100. actives 0.093% (n = 330,000). activation, % at 8.5 µM;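 active = percent activation above the screen-wide mean plus 3 SD, cut at about 25% in these data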
Target sequence (P55210 whole entry D23A/D198A/D206A): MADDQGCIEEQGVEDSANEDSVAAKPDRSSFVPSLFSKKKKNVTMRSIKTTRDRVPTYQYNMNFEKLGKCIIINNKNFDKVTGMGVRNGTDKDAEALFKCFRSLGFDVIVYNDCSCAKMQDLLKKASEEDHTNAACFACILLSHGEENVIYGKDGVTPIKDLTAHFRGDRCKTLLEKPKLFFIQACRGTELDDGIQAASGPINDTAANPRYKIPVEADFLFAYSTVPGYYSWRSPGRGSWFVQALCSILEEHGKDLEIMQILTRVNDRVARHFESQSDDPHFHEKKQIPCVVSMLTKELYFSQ
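System: Uncleavable procaspase-7 mutant enzyme; Amount: 2 µM procaspase-7 mutant as dispensed; Schedule: 1 h compound preincubation, 2 h substrate cleavage, 25 °C; Measured by: 405 nm absorbance of p-nitroaniline; Evaluation: percent activation from buffer-corrected 0–120 min absorbance change; Control set: low DMSO alone, high DMSO plus 5 µM PC-7.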
TPT1 inh = C. albicans TPT1 enzyme inhibition; recombinant caTPT1, FP RNA substrate dephosphorylation; inhibition, % at 5 µM; actives 0.81% (n = 300,000); AID 1962;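 active = inhibition above the mean of all tested compounds plus 3 SD, set per screening campaign, cut at about 24% in these data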;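 note: plate controls were DMSO alone for no effect and ferristatin control at 100 nM for full effect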
caTPT1 confirm = TPT1 (C. albicans) inhibition, confirmation; inhibition, % at 5 µM; shares compounds with TPT1 inh; actives 74% (n = 2,400); recombinant caTPT1, fluorescence polarization, RNase T1 coupled;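 active = inhibition above the primary screen limit, the mean inhibition of all tested compounds plus 3 SD, cut at about 25% in these data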
RNase T1 inh = RNase T1 inhibition in TPT1 counter-screen; shares compounds with TPT1 inh; RNase T1 cleavage, fluorescence polarization, 1536-well; inhibition, % at 5 µM; actives 83% (n = 2,400); AID 2153;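 active = inhibition above the solvent-only control well mean plus 3 SD, limit set per screening run, cut at about 23% in these data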;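 note: plate controls were DMSO wells with enzyme for no effect and wells without RNase T1 for full effect; inhibitors block cleavage so intact labeled substrate keeps polarization high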
Target sequence (P00651 whole entry, looked up): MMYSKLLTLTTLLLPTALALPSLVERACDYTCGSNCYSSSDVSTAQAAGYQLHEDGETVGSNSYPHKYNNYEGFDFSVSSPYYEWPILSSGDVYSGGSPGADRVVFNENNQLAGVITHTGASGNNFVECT
* marks the source's active call; other numbers are inactive results. This is a sample that favours compounds with a hit; in the whole collection about 1.2% have one here.

How did O=C(O)c1ccccc1N/N=C\c1ccnc2ccccc12 do in these assays?
IDE act: -5; proCasp3 act: -8; IDE cell inh: 1; proCasp7 act: 2; TPT1 inh: 24*; caTPT1 confirm: 18; RNase T1 inh: 30*

How did Cc1ccc(-n2nnnc2C(=Cc2ccc(N(C)C)cc2)c2nnnn2-c2ccc(C)cc2)cc1 do in these assays?
IDE act: 2; proCasp3 act: 1; IDE cell inh: -3; proCasp7 act: 7; TPT1 inh: 15

What do the screens show for `COCCCn1c(N)c(-c2nc3ccccc3n2C)c2nc3ccccc3nc21`?
IDE act: -2; proCasp3 act: -17; IDE cell inh: 9; proCasp7 act: -19; TPT1 inh: 46*; caTPT1 confirm: 46*; RNase T1 inh: 59*

What do the screens show for `O=C(O)CCCNc1c(C(=O)Nc2ccc(Cl)cc2)cc([N+](=O)[O-])cc1[N+](=O)[O-]`?
IDE act: -3; proCasp3 act: 0; IDE cell inh: -1; proCasp7 act: 2; TPT1 inh: 1

How did Cc1ccsc1C(=O)N1CCCC(CO)(Cc2ccccc2F)C1 (stereo not drawn) do in these assays?
IDE act: 2; proCasp3 act: 8; IDE cell inh: 0; proCasp7 act: 5; TPT1 inh: -1

Results for Cc1cc2ncc(C(N)=O)cn2n1 ?
IDE act: 4; proCasp3 act: -5; IDE cell inh: 3; proCasp7 act: 5; TPT1 inh: 83*; caTPT1 confirm: 7; RNase T1 inh: 11

What do the screens show for `Cc1ccc(-n2c(C)cc(/C=C3\SC(=O)NC3=O)c2C)cc1`?
IDE act: -1; proCasp3 act: 3; IDE cell inh: 0; proCasp7 act: -3; TPT1 inh: 2

What do the screens show for `COc1ccc(/C=N/N2C(=O)CSC2=S)cc1Br`?
IDE act: -17; proCasp3 act: -15; IDE cell inh: 3; proCasp7 act: -12; TPT1 inh: 38*; caTPT1 confirm: 62*; RNase T1 inh: 70*

Results for O=C1NC(=S)NC1=Cc1ccc(O)cc1 ?
IDE act: -2

What do the screens show for `CC(C)CC1C2C(=O)N(c3ccccc3)C(=O)C2ON1c1ccccc1` (stereo not drawn)?
IDE act: 3; proCasp3 act: 0; IDE cell inh: -1; proCasp7 act: 7; TPT1 inh: 0

What do the screens show for `O=c1c(/C=C(\O)c2ccccc2)nc2ccccc2n1-c1ccccc1`?
IDE act: -2; proCasp3 act: -5; IDE cell inh: 3; proCasp7 act: -7; TPT1 inh: 119*; caTPT1 confirm: 86*; RNase T1 inh: 95*

What do the screens show for `CCC1CCC(NC(=O)Nc2cccc(OC)c2)CC1` (stereo not drawn)?
IDE act: -4; proCasp3 act: 8; IDE cell inh: 3; proCasp7 act: -2; TPT1 inh: -1

Results for Cc1ccc(C2C(C#N)=C(N)SC(N)=C2C#N)o1 ?
proCasp3 act: -22; IDE cell inh: 14; proCasp7 act: -19; TPT1 inh: 66*; caTPT1 confirm: 34*; RNase T1 inh: 46*

How did CC1(c2ccc(C#N)cc2)NC(=O)N(CC(=O)Nc2cc(S(=O)(=O)N3CCOCC3)ccc2Cl)C1=O (stereo not drawn) do in these assays?
IDE act: 3; proCasp3 act: 5; IDE cell inh: 5; proCasp7 act: 6; TPT1 inh: 3

How did Cc1ccc(O)c(NC(=O)c2noc3c2CCCCC3)c1 do in these assays?
IDE act: -2; proCasp3 act: -2; IDE cell inh: -5; proCasp7 act: -2; TPT1 inh: 25*; caTPT1 confirm: 0; RNase T1 inh: 4

Results for Cc1cc(/C=C2\C(=N)N3N=C(c4ccco4)SC3=NC2=O)c(C)n1Cc1ccccc1 ?
IDE act: 7; proCasp3 act: -41; IDE cell inh: -1; proCasp7 act: -34; TPT1 inh: 13
